Source: PubChem (Broad Institute)
The list is not random: actives were taken first. Their share in the collection is about 2.2%.
FGF22 binding – binders of recombinant human FGF22 by thermal shift; actives 1.5% (n = 340,000); Q9HCT0; SYPRO orange fluorescence; percent of sucrose octasulfate shift, DMSO zero; activity (Tm shift, normalised), % at 9.99 µM;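 active means mean Tm shift, scaled 0 neutral to 100 positive control, at about 1.3% or above, every replicate too, limit read from the data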
Target sequence (Q9HCT0 whole entry, looked up): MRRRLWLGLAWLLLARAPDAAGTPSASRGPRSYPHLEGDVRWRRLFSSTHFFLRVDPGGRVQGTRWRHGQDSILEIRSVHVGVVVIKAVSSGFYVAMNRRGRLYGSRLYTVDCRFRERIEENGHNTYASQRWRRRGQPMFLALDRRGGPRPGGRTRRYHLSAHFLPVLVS
S100A4 inh HTS – S100A4-myosin IIA interaction inhibition | S100A4/TAMRA-MyoIIA peptide fluorescence polarization | inhibition, % at 10.7 µM | actives 0.14% (n = 360,000);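 active means mean inhibition of at least 70% across replicates, with every replicate also reaching that level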
Target sequence (P26447 whole entry, looked up): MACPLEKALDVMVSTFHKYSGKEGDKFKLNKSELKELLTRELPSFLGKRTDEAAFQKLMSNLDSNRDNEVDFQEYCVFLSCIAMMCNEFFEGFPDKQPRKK
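Material: human S100A4 monomer with TAMRA-labelled myosin IIA peptide; buffer or medium: HEPES pH 7.2 with CaCl2, KCl, NaCl, DTT, Triton; compound dosing: one concentration per compound; schedule: 5 min incubation before reading; benchmarks: neutral control DMSO, positive control TFP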
F508del corr – CFTR F508del correction in bronchial cells. actives 0.36% (n = 350,000). activity (quench increase), % at 7.58 µM. CFBE cells, YFP halide quenching; stimulated with forskolin plus potentiator P3; % fluorescence drop versus neutral controls;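 active means mean added fluorescence quench of at least 8% versus neutral control, with both replicates also reaching 8%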;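 further: cells transiently co-express mutant CFTR-F508del with the halide-sensitive YFP; corrector assay measuring rescue of mutant channel to the surface after 24 h compound exposure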
dFosB act-1 – enhances mouse delta FosB homodimer DNA binding; P13346; purified delta FosB, TAMRA-CDK5 oligo fluorescence polarization; percent of positive-control signal above neutral wells; activation, % at 25 µM; actives 0.99% (n = 340,000); AID 493131;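 active means mean activation above about 17%, with every replicate also reaching it, limit read from the data, passing the limit was not always enough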
Target sequence (P13346 whole entry, looked up): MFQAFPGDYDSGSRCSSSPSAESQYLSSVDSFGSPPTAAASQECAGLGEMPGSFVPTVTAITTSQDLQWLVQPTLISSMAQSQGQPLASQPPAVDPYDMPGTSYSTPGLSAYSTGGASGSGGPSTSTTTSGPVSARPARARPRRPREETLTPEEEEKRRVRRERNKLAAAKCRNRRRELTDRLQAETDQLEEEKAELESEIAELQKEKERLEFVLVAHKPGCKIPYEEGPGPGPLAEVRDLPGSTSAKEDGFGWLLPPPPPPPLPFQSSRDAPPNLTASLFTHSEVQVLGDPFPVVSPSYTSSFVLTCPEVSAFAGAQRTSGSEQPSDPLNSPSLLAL
dFosB act-2 – delta FosB (mouse) homodimer activation. shares compounds with dFosB act-1. purified delta FosB, TAMRA-CDK5 oligo fluorescence polarization; normalised: neutral wells 0, positive control 100. activation, % at 24.9 µM. 2,400 tested, under 10 active. AID 588690;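 active means highest replicate activation at or above 34% and every replicate reaching that threshold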;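 further: higher polarization means more probe DNA bound by delta FosB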
An asterisk follows results filed as active; ? = inconclusive; · = not tested or not shown.

SMILES	FGF22 binding	S100A4 inh HTS	F508del corr	dFosB act-1	dFosB act-2
C[C@H](CO)N1C[C@H](C)[C@@H](CN(C)C(=O)Nc2ccc3c(c2)OCO3)Oc2ccc(NS(C)(=O)=O)cc2C1=O	0	-3	-3	·	·
C[C@H]1CN([C@@H](C)CO)C(=O)Cc2cc(NC(=O)CCCN(C)C)ccc2O[C@@H]1CN(C)C(=O)Nc1ccc2c(c1)OCO2	0	?	3	·	·
CCc1ccc2oc(C(=O)NCC(c3ccc(OC)cc3)N3CCCCC3)c(C)c2c1 (configuration not stated)	0	-10	0	21*	0
CCCNC(=O)N(C)C[C@H]1Oc2cc(-c3ccccc3F)ccc2S(=O)(=O)N([C@H](C)CO)C[C@@H]1C	0	10	-1	·	·
CC(C)N1CCN(Cc2ccncc2)CC1CCO (configuration not stated)	42	-9	0	0	·
COc1cc2[nH]c(=O)n(Cc3ccc(C(=O)N4CCC(N5CCCCC5)CC4)cc3)c(=O)c2cc1OC	·	·	·	34*	0
Cc1cccc(NC(=O)CN2C(=O)S/C(=C\c3ccccn3)C2=O)c1	0	8	-2	41*	4
COc1ccc(C(=O)NNC(=O)CSc2nnc3ccccn23)cc1OC	0	-2	1	-3	·
O=C(C[C@@H]1C=C[C@@H](NC(=O)C2CC2)[C@@H](CO)O1)NCCCN1CCOCC1	1	-3	-1	·	·
CCOc1cc2[nH]c(=S)n(Cc3ccc(C(=O)NCCN(CC)CC)cc3)c(=O)c2cc1OCC	0	-4	-3	25*	-9
CCCC(=O)Nc1ccccc1-c1nnn(CC(=O)Nc2ccc(OCC)cc2)n1	·	·	·	41*	4
CCOc1ccccc1-c1nc(-c2ccc(NC(=O)Cc3ccc(OC)cc3)cc2)no1	·	·	·	25*	0
O=C(COC(=O)/C=C/c1ccc([N+](=O)[O-])cc1)Nc1ccc(F)cc1	0	0	3	19*	5
Cc1cccc(NC(=O)Cn2nnc(C(=O)NCc3cccs3)c2N)c1C	·	·	·	42*	4
CN1CCC(=NNC(=O)C(=O)NC(C)(C)C)CC1	0	-14	1	-5	·
CC(=O)Nc1ccc2c(c1)Cc1ccc(Cl)cc1-2	0	-1	5	-3	·
Cc1nn(Cc2ccccc2)c(Cl)c1/C=C/C(=O)OC(C(=O)NC(N)=O)C(C)C (configuration not stated)	0	-3	-1	50*	-1
O=C(Nc1ccc2oc(-c3ccccc3)nc2c1)c1ccc2c(c1)OCCO2	·	·	·	42*	3
O=C(NC(=S)Nc1cccc(NC(=O)c2ccc(Cl)cc2Cl)c1)c1cccs1	·	·	·	44*	-1
O=C([C@H]1[C@H](CO)[C@H]2Cn3c(ccc(-c4ccccc4F)c3=O)[C@@H]1N2C(=O)C1CC1)N1CCOCC1	0	5	-2	·	·
COc1ccccc1N1CCN(C(=O)CCc2ccccc2)CC1	0	-8	0	-1	·
NS(=O)(=O)c1ccc(NC(=O)COC(=O)/C=C/c2ccc([N+](=O)[O-])cc2)cc1	0	0	6	2	·
C[C@@H]1CN([C@H](C)CO)C(=O)c2cc(C#CCc3ccccc3)cnc2O[C@@H]1CN(C)Cc1ccc(C(=O)O)cc1	0	-3	1	·	·
Cc1ccc(CNc2nc(N)c([N+](=O)[O-])c(NCc3ccccc3)n2)cc1	·	·	·	3	·
O=C(NNC(=O)c1sc2cccc(Cl)c2c1Cl)Nc1ccccc1	·	·	·	76*	0
SMILES	FGF22 binding	S100A4 inh HTS	F508del corr	dFosB act-1	dFosB act-2
O=C(N/N=C/c1ccco1)c1cc(-c2ccc(Cl)cc2)n[nH]1	0	17	0	25*	3
O=C(Cn1cnc2sc3c(c2c1=O)CCCC3)NCC(=O)Nc1c(F)cccc1F	0	2	0	32*	0
C[C@H]1CN([C@@H](C)CO)C(=O)c2cc(Br)cnc2O[C@H]1CN(C)C(=O)c1ccccc1	0	-28	2	·	·
COc1ccc(NC(=O)N(C)C[C@H]2OCCCC[C@@H](C)Oc3ccc(NS(=O)(=O)c4ccc(Cl)cc4)cc3C(=O)N([C@H](C)CO)C[C@H]2C)cc1	0	2	4	·	·
COc1cccc(Nc2nc(N)c([N+](=O)[O-])c(NCc3ccccc3)n2)c1	0	4	-6	51*	-1
COc1cc(NC(=O)COc2ccccc2[N+](=O)[O-])ccc1NC(=O)c1ccco1	0	-2	-1	34*	3
CC(=O)c1c(C)nc2ccc(Br)cc2c1-c1ccccc1	0	1	·	-9	·
O=C(CSc1nc2ccccc2c(=O)n1-c1ccc(Cl)cc1)c1ccco1	·	·	·	53*	3
O=C(C1CC1)N1C[C@H]2[C@@H](c3ccccc31)[C@H](CO)N2C(=O)Cc1ccccn1	0	6	-3	·	·
CCOC(=O)CSc1nc2nc(Cl)c(Cl)nc2[nH]1	1	-8	0	·	·
O=C(CSc1nnc(-c2n[nH]c3ccccc23)n1-c1ccccc1)Nc1cccc(Cl)c1	·	·	·	25*	8
O=C([C@@H]1[C@@H](CO)[C@@H]2Cn3c(ccc(C4=CCCC4)c3=O)[C@@H]2N1CC1CC1)N1CCCCC1	0	-20	·	·	·
CCC(=O)N1C[C@@H](C)[C@@H](OC)CN(C)C(=O)c2cc(NC(=O)C3CC3)ccc2OC[C@@H]1C	0	-10	-2	·	·
CCn1cc(/C=N/NC(=O)COc2cccc3cccnc23)c2ccccc21	·	·	·	-5	·
Cc1cc2nc(C)n(CCCNC(=O)Nc3cccc4ccccc34)c2cc1C	·	·	·	53*	2
O=C(CN1C(=O)/C(=C/c2ccc(C(F)(F)F)cc2)Sc2ccccc21)NCCCN1CCOCC1	0	-2	-1	25*	0
O=C(CSc1nc(-c2ccccc2)cc(C(F)(F)F)n1)NCc1cccs1	·	·	·	27*	1
Oc1ccc(NCc2ccccc2OCc2ccccc2)cc1	0	6	-5	-19	·
CN(C)CCCNc1c2c(nc3cc(-c4cccc(F)c4)nn13)CCC2	0	2	1	-8	·
O=C(NN1C(=O)C2C(C1=O)C1C=CC2C12CC2)c1ccncc1 (configuration not stated)	·	·	·	-5	·
C[C@@H]1CCCCO[C@@H](CN(C)C(=O)Cc2ccccc2)[C@@H](C)CN([C@H](C)CO)C(=O)c2cc(NC(=O)CCCCCC(=O)Nc3ccccc3N)ccc2O1	0	-9	-2	·	·
O=C(Nc1ccccc1)c1nc[nH]c1C(=O)NCCNC(=O)c1[nH]cnc1C(=O)Nc1ccccc1	0	2	-2	37*	5
Cc1ccc(NC(=O)Cn2ccsc2=N)c([N+](=O)[O-])c1	43	-2	·	0	·
C[C@@H]1CN([C@@H](C)CO)C(=O)c2cc(NC(=O)Cc3ccccc3)ccc2O[C@H]1CN(C)S(=O)(=O)c1ccc(F)cc1	0	3	3	·	·
